Calls of active or inactive are those of the source. The rule behind the calls is not given here.
Key:
[1] = Cytotoxicity against mouse B16-F1 cells; type: cell-based
In short: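 MTT assay on B16F1 murine melanoma cells tested over 300−0.03 μM. Cells grown in DMEM with 10% FBS and 1% penicillin/streptomycin at 37 °C, 5% CO2.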

[2] = target: T1, Tyrosinase (Agaricus bisporus) (UniProt O42713); test: Inhibition of mushroom tyrosinase after 20 mins
T1 sequence (whole entry): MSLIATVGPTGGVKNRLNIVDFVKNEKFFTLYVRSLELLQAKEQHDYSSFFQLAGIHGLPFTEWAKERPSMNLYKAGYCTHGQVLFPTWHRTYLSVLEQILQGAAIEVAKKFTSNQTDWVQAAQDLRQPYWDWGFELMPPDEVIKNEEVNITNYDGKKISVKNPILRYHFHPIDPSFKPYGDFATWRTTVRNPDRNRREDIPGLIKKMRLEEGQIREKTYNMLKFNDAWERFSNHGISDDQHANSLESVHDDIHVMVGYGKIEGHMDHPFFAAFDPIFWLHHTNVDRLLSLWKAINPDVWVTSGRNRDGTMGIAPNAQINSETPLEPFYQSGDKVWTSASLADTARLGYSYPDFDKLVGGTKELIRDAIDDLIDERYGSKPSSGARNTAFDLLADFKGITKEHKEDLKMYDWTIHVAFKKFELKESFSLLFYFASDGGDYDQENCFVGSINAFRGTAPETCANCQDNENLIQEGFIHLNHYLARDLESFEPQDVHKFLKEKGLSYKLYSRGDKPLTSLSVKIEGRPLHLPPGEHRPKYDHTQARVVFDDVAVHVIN
In short: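 Mushroom tyrosinase in 0.1 M phosphate buffer with 0.03% (w/v) tyrosine as substrate, incubated 37 °C for 20 min. OD read at 492 nm; inhibition % = (1 − sample/control OD492) × 100. Arbutin positive control.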

[3] = target: T2, Tyrosinase (Mus musculus) (UniProt P11344); test: Inhibition of tyrosinase in mouse B16-F1 cells using L-DOPA as substrate at 30 uM after 72 hrs; type: cell-based
T2 sequence (whole entry): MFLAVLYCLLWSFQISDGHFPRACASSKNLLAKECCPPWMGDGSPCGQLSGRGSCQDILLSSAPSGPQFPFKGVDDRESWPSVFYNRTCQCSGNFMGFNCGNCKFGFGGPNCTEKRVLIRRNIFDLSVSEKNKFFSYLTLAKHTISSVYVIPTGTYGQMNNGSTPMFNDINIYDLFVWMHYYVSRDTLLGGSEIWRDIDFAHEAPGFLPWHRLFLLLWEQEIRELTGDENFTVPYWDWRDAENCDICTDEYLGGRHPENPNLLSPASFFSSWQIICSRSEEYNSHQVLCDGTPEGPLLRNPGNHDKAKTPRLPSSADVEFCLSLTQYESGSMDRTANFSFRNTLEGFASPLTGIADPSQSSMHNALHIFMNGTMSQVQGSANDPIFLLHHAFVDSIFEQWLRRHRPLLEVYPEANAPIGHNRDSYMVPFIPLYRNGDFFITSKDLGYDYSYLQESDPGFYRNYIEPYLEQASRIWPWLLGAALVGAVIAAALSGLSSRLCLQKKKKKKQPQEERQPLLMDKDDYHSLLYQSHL
In short: (§1)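 B16F1 cells treated 72 h with 3 or 30 μM. Cells lysed in 1% Triton X-100/PBS pH 6.8 and spun at 12000g, 4 °C. Supernatant mixed with 0.1% (w/v) L-DOPA; A475 followed over the first 2 h and normalized to total protein. Means ± SE of three independent experiments.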

[4] = system: B16/F1; test: Inhibition of PKA in mouse B16-F1 cells assessed as decrease of MITF promoter- dependent sex-determining region Y-box 10 mRNA expression at 3 uM after 72 hrs by […]; type: cell-based
In short: (§2)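 Two-color oligonucleotide microarray on Mouse OneArray chips, comparing untreated and treated (3 μM) B16F1 cells labelled with Cy3/Cy5-dUTP. RNA extracted with RNAiso Plus and further purified. Arrays scanned and probe-level expression values computed.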

[5] = Cytotoxicity against mouse B16-F1 cells at 5 mM; type: cell-based; conditions: b16-f1, 5000 µM
[6] = system: B16/F1; test: Inhibition of PKA in mouse B16-F1 cells assessed as decrease of MITF mRNA expression at 3 uM after 72 hrs by RT-PCR analysis relative to control; type: cell-based
In short: (§3)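 B16F1 cells treated 72 h at 3 μM. Total RNA extracted with Trizol; cDNA made from 2 μg RNA with M-MLV reverse transcriptase and oligo(dT). qPCR run 95 °C 3 min, then 50 cycles of 95 °C 10 s, 56 °C 15 s, 72 °C 20 s, with melting-curve check. Expression calculated relative to cyclophilin. Means ± SE of three independent experiments.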

[7] = system: B16/F1; test: Inhibition of PKA in mouse B16-F1 cells assessed as decrease of phosphorylated CREB expression at 3 uM after 72 hrs by immunoblotting; type: cell-based
In short: (§4)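 B16F1 cells treated 72 h at 3 μM. 40 μg total protein (Bradford) run on 10% SDS-PAGE and transferred to nitrocellulose. Blocked in TBS with 5% nonfat milk and 0.1% Tween 20. Probed with primary antibodies plus HRP secondaries and read by chemiluminescence. Band densities normalized to α-tubulin. Means ± SE of three independent experiments.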

[8] = system: B16/F1; test: Inhibition of PKA in mouse B16-F1 cells assessed as decrease of MC1R mRNA expression at 3 uM after 72 hrs by RT-PCR analysis; type: cell-based
[9] = system: B16/F1; test: Inhibition of PKA in mouse B16-F1 cells assessed as decrease of dopachrome tautomerase mRNA expression at 3 uM after 72 hrs by RT-PCR analysis; type: cell-based; in short: as §3
[10] = system: B16/F1; test: Inhibition of PKA in mouse B16-F1 cells assessed as effect on ERK2 phosphorylation at 3 uM after 72 hrs by immunoblotting; type: cell-based
[11] = system: B16/F1; test: Inhibition of PKA in mouse B16-F1 cells assessed as decrease of dopachrome tautomerase protein expression at 3 uM after 72 hrs by immunoblotting relative to control; type: cell-based; in short: as §4
[12] = system: B16/F1; test: Inhibition of PKA in mouse B16-F1 cells assessed as decrease of TRP-1 protein expression at 3 uM after 72 hrs by immunoblotting relative to control; type: cell-based; in short: as §4
[13] = system: B16/F1; test: Inhibition of PKA in mouse B16-F1 cells assessed as decrease of MITF mRNA expression at 3 uM after 72 hrs by RT-PCR analysis; type: cell-based; in short: as §3
[14] = system: B16/F1; test: Inhibition of PKA in mouse B16-F1 cells assessed as decrease of intracellular cAMP level at 3 uM after 72 hrs by colorimetric competitive immunoassay; type: cell-based
In short: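 Cellular cAMP in B16F1 cells after 72 h at 3 μM, measured by colorimetric competitive immunoassay kit. Means ± SE of three independent experiments.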

[15] = system: B16/F1; test: Inhibition of PKA in mouse B16-F1 cells assessed as decrease of CREB mRNA expression at 3 uM after 72 hrs by […]; type: cell-based; in short: as §2
[16] = system: B16/F1; test: Inhibition of PKA in mouse B16-F1 cells assessed as decrease of MITF promoter- dependent paired-box 3 mRNA expression at 3 uM after 72 hrs […]; type: cell-based; in short: as §2
[17] = system: B16/F1; test: Inhibition of PKA in mouse B16-F1 cells assessed as decrease of MITF promoter- dependent lymphoid enhancer factor mRNA expression at 3 uM after 72 hrs by […]; type: cell-based; in short: as §2
[18] = system: B16-F1; test: Inhibition of melanin synthesis in mouse B16-F1 cells after 72 hrs by spectrophotometric analysis; type: functional, cell-based
In short: (§5)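 B16F1 cells treated 72 h (3 or 30 μM). After lysis and centrifugation at 12000g, pellets dissolved in 1 N NaOH at 60 °C for 1 h. Absorbance read at 400 nm against a synthetic melanin standard, normalized to Bradford protein. Arbutin positive control. Means ± SE of three independent experiments.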

[19] = target: T2, Tyrosinase (Mus musculus); test: Inhibition of tyrosinase in mouse B16-F1 cells using L-DOPA as substrate at 3 uM after 72 hrs; type: cell-based; in short: as §1
[20] = system: B16/F1; test: Inhibition of PKA in mouse B16-F1 cells assessed as decrease of dopachrome tautomerase mRNA expression at 3 uM after 72 hrs by RT-PCR analysis relative to control; type: cell-based; in short: as §3
[21] = system: B16-F1; test: Inhibition of melanin synthesis in mouse B16-F1 cells at 3 uM after 72 hrs by spectrophotometric analysis relative to control; type: functional; conditions: B16-F1, 72 h; in short: as §5
[22] = system: B16-F1; test: Inhibition of melanin synthesis in mouse B16-F1 cells at 30 uM after 30 mins by Fontana-Masson staining; type: functional, cell-based; conditions: in the assay text read “after 72 hrs” for “after 30 mins”
In short: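 B16F1 cells on slides treated with 30 μM, fixed in 4% paraformaldehyde for 30 min at room temperature. Melanin stained by Fontana−Masson (ammoniacal silver, gold chloride, sodium thiosulfate).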

[23] = system: B16/F1; test: Inhibition of PKA in mouse B16-F1 cells assessed as decrease of MITF protein expression at 3 uM after 72 hrs by immunoblotting relative to control; type: cell-based; in short: as §4
[24] = system: B16-F1; test: Inhibition of melanin synthesis in mouse B16-F1 cells at 30 uM after 72 hrs by spectrophotometric analysis relative to control; type: functional; conditions: B16-F1, 72 h; in short: as §5
[25] = system: B16/F1; test: Inhibition of PKA in mouse B16-F1 cells assessed as effect on ERK2 mRNA expression at 3 uM after 72 hrs by RT-PCR analysis; type: cell-based
[26] = system: B16/F1; test: Inhibition of PKA in mouse B16-F1 cells assessed as decrease of TRP-1 mRNA expression at 3 uM after 72 hrs by RT-PCR analysis relative to control; type: cell-based; in short: as §3
[27] = system: B16/F1; test: Inhibition of PKA in mouse B16-F1 cells assessed as decrease of TRP-1 mRNA expression at 3 uM after 72 hrs by RT-PCR analysis; type: cell-based; in short: as §3

OC[C@H]1O[C@@H](Oc2ccc(O)cc2)[C@H](O)[C@@H](O)[C@@H]1O [ARBUTIN]
Activity [1]: Toxic
inhibition [2]: Active

COc1cc(/C=C/C(=O)O[C@H]2CC[C@]34C[C@]35CC[C@]3(C)[C@@H]([C@H](C)CCC=C(C)C)CC[C@@]3(C)[C@@H]5CC[C@H]4C2(C)C)ccc1O [GAMMA ORYZANOL]
inhibition [3]: 26%
inhibition [4]: 90%
Activity [5]: Non-toxic
inhibition [6]: 59%
inhibition [7]: 57%
inhibition [8]: 56%
inhibition [9]: 56%
inhibition [10]: inactive
inhibition [11]: 92%
inhibition [12]: 82%
inhibition [13]: 90%
inhibition [14]: 13%
inhibition [15]: 28%
inhibition [2]: Dose-dependent effect
inhibition [16]: 29%
inhibition [17]: 40%
inhibition [18]: Dose-dependent effect
inhibition [19]: 29%
inhibition [20]: 51%
inhibition at 3 µM [21]: 13%
inhibition [22]: Active
inhibition [23]: 64%
inhibition at 30 µM [24]: 28%
inhibition [25]: inactive
inhibition [26]: 69%
inhibition [27]: 94%
